Experimental data as given in ChEMBL document CHEMBL1128576, “Time-resolved ligand exchange reactions: kinetic models for competitive inhibitors with recombinant human renin” (J Med Chem, 1995).

Legend:
Renin (Homo sapiens) [1] = molecular target: T1, Renin (Homo sapiens) (UniProt P00797); assay: (§1) Component […] rate constant by the compound against Renin was determined
T1 sequence (whole entry): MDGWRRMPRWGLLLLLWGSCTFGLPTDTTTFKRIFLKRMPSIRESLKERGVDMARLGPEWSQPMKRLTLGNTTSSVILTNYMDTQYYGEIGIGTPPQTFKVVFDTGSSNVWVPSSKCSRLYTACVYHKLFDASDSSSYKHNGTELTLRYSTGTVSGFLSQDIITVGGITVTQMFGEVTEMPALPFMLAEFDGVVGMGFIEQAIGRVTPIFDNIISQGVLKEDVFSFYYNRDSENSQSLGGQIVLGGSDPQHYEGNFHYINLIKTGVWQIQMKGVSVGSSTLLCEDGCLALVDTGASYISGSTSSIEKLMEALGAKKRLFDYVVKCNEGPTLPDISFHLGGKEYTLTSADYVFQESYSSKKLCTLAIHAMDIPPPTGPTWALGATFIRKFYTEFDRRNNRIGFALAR

[2] = Half life period of the compound.; type: ADME
Procedure, shortened: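 Half-life was calculated as ln2/koff (first-order decay). koff came from paired fluorescent-probe ligand exchange with recombinant human renin: 5.0×10^-8 M renin, 5.0×10^-7 M probe, pH 7.4 HEPES/octyl glucoside buffer, 37 °C, 5-min preincubation. The two curves were fitted simultaneously, with the probe rate constants held fixed.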

Renin (Homo sapiens) [3] = molecular target: T1, Renin (Homo sapiens); assay: as §1; set-up: unit not given here

Work on `COC1(CN(CC(=O)N(C)CCc2ccccn2)C(=O)C[C@@H](Cc2csc(N)n2)C(=O)N[C@@H](CC2CCCCC2)[C@@H](O)[C@@H](O)CC(C)C)CCCCC1` yielded a k on (Renin (Homo sapiens) [1]) of 2.28e+06 M⁻¹ s⁻¹, a half-life [2] of 6.6 min and a Koff (Renin (Homo sapiens) [3]) of 0.00175.
`CC(C)C[C@H](O)[C@H](O)[C@H](CC1CCCCC1)NC(=O)[C@@H](CC(=O)N(CC(=O)N(C)CCN(C)C(=O)N1CCOCC1)[C@@H](C)c1ccccc1)Cc1csc(N)n1` showed a k on (Renin (Homo sapiens) [1]) of 5.43e+06 M⁻¹ s⁻¹, a half-life [2] of 8.7 min and a Koff (Renin (Homo sapiens) [3]) of 0.00133.
In the case of `CC(C)C[C@H](O)[C@H](O)[C@H](CC1CCCCC1)NC(=O)[C@@H](CC(=O)N(CC(=O)N(C)CCc1ccccn1)CC1CCCCCC1)Cc1csc(N)n1`, the k on (Renin (Homo sapiens) [1]) is reported as 8.63e+06 M⁻¹ s⁻¹, the half-life [2] is reported as 49.4 min and the Koff (Renin (Homo sapiens) [3]) is reported as 0.000234.
`CC(C)C[C@H](O)[C@H](O)[C@H](CC1CCCCC1)NC(=O)[C@@H](CC(=O)N(CC(=O)N(C)CCc1ccccn1)CC1CCCCC1)Cc1csc(N)n1` gave a k on (Renin (Homo sapiens) [1]) of 5.93e+06 M⁻¹ s⁻¹, a half-life [2] of 41.3 min and a Koff (Renin (Homo sapiens) [3]) of 0.00028.
With `CC(C)C[C@H](O)[C@H](O)[C@H](CC1CCCCC1)NC(=O)[C@@H](CC(=O)N(CC(=O)N(C)CCc1ccccn1)CC1(C)CCCCC1)Cc1csc(N)n1` the k on (Renin (Homo sapiens) [1]) was 1.22e+07 M⁻¹ s⁻¹, the half-life [2] was 20.3 min and the Koff (Renin (Homo sapiens) [3]) was 0.000569.
In the case of `CC(C)C[C@H](O)[C@H](O)[C@H](CC1CCCCC1)NC(=O)[C@@H](CC(=O)N(CC(=O)N(C)CCN1CCOCC1)[C@@H](C)c1ccccc1)Cc1csc(N)n1`, the k on (Renin (Homo sapiens) [1]) is reported as 2.07e+06 M⁻¹ s⁻¹, the half-life [2] is reported as 2.4 min and the Koff (Renin (Homo sapiens) [3]) is reported as 0.00481.
For `CC(C)C[C@H](O)[C@H](O)[C@H](CC1CCCCC1)NC(=O)[C@@H](CC(=O)N(CC(=O)N(C)CCC(=O)N1CCOCC1)[C@@H](C)c1ccccc1)Cc1csc(N)n1`, the k on (Renin (Homo sapiens) [1]) was 2e+06 M⁻¹ s⁻¹, the half-life [2] was 8.9 min and the Koff (Renin (Homo sapiens) [3]) was 0.0013.
Work on `CC(C)C[C@H](O)[C@H](O)[C@H](CC1CCCCC1)NC(=O)[C@@H](CC(=O)N(CC(=O)N(C)CCc1ccccn1)[C@@H](C)c1ccccc1)Cc1csc(N)n1` yielded a k on (Renin (Homo sapiens) [1]) of 6.68e+06 M⁻¹ s⁻¹, a half-life [2] of 8.6 min and a Koff (Renin (Homo sapiens) [3]) of 0.00135.
